Assay outcomes: PubChem BioAssay, several laboratories
PAFAH1B3 FP inh – PAFAH1B3 enzyme inhibitors, primary screen, biochemical, fluorescence polarization, human; 340,000 tested, 0.28% active; inhibition, % at 3.39 µM; AID 492972, 2010; recombinant PAFAH1B3, FP-rhodamine probe;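 active means inhibition above the screen-wide average of all tested compounds plus 3 SD, cut at about 25% in these data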;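 further: 0% = enzyme with DMSO only and 100% = wells lacking PAFAH1B3 protein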
Target sequence (Q15102 whole entry, looked up): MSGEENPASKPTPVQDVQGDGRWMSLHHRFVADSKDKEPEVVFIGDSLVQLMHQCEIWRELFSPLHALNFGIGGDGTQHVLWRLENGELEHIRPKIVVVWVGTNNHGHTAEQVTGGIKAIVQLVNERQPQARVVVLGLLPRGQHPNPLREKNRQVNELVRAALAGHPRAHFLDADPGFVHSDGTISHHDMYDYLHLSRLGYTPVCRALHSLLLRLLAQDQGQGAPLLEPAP
Apaf1 inhib – inhibitors of human Apaf-1 apoptosome, primary screen, biochemical, DEVD-Rh110 fluorescence, uHTS | 330,000 tested, 0.71% active | inhibition, % at 20 µM | reconstituted apoptosome caspase-3 activity | AID 489030, 2010; active means inhibition of at least 40% at 20 µM;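 further: plate controls were DMSO wells for no effect and DEVD-CHO caspase inhibitor wells for full effect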
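Material: reconstituted apoptosome with Apaf-1, cytochrome c, caspase-9, procaspase-3, dATP. Technique: Rh110 fluorescence intensity. Buffer or medium: pH 7.5 Hepes buffer with CHAPS, BSA, DTT. Times: 30 min plus 50 min, RT.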
PAFAH1B2 inh – PAFAH1B2 enzyme inhibitors, primary screen, biochemical, fluorescence polarization, human; Platelet-activating factor acetylhydrolase IB subunit alpha2 (Homo sapiens), P68402; recombinant PAFAH1B2, FP-rhodamine activity probe; inhibition, % at 3.39 µM; 340,000 tested, 1.2% active; AID 492953, 2010;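 active means inhibition above the mean of all tested compounds plus 3 SD, cut at about 24% in these data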;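 further: 0% = enzyme with DMSO and 100% = wells lacking PAFAH1B2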
Target sequence (P68402 whole entry, looked up): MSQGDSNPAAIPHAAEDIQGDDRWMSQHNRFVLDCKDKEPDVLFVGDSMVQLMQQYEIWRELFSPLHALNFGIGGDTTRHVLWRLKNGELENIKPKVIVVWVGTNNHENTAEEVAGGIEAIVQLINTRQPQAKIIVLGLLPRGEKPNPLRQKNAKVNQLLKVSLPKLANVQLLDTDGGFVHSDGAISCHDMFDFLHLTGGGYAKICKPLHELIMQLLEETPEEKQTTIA
pPAFAH FP inh – pPAFAH enzyme inhibitors, primary screen, biochemical, fluorescence polarization, human. recombinant pPAFAH, FP-rhodamine probe fluorescence polarization. inhibition, % at 3.39 µM. 330,000 tested, 1.5% active. AID 463082, 2010;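 active means inhibition above the mean inhibition across the screen plus 3 SD, cut at about 25% in these data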;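 further: inhibitors block binding of the rhodamine activity-based probe so polarization drops; 0% = enzyme with DMSO and 100% = wells lacking pPAFAH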
PAFAH2 inh – PAFAH2 enzyme inhibitors, primary screen, biochemical, fluorescence polarization, human; 340,000 tested, 0.99% active; Platelet-activating factor acetylhydrolase 2, cytoplasmic (Homo sapiens), Q99487; recombinant PAFAH2, FP-rhodamine activity probe; inhibition, % at 3.39 µM;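 active means inhibition above the mean over all tested compounds plus 3 SD, cut at about 30% in these data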;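 further: inhibitors block probe labeling of enzyme so polarization drops; 0% = enzyme with DMSO and 100% = wells lacking PAFAH2 protein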
Apaf-1 inh conf2 – Apaf-1 inhibitors, single-dose retest, confirmation, biochemical, fluorescence, DEVD-Rh110, 20 µM; shares compounds with Apaf1 inhib; 1,800 tested, 25% active; reconstituted apoptosome, caspase-3 DEVD-Rh110 fluorescence; inhibition, % at 20 µM;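 active means mean inhibition of at least 40% at 20 µM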;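 further: plate controls were DMSO wells for no effect and DEVD-CHO caspase inhibitor control wells for full effect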
Rh110 interf inh – Rh110 fluorescence interference by putative Apaf-1 inhibitors, confirmation, artefact control for Apaf-1 inhibitor project, biochemical, 20 µM; shares compounds with Apaf1 inhib; quenched caspase reaction; activation (fluorescence interference), % at 20 µM; 1,800 tested, under 10 active;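 active means signal rise of 40% or more at 20 µM, treated as a fluorescence artifact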
Fluor interf inh – fluorescence interference of Apaf-1 inhibitor hits, dose response, artefact control for Apaf-1 inhibitor project | shares compounds with Apaf1 inhib | fluorescence interference counterscreen, Apaf-1 assay format | IC50, µM | 460 tested, under 10 active; call rule not given here
Numbers without * were called inactive; . = no result shown. The list is not random: actives were taken first. Their share in the collection is about 3.1%.

SMILES	PAFAH1B3 FP inh	Apaf1 inhib	PAFAH1B2 inh	pPAFAH FP inh	PAFAH2 inh	Apaf-1 inh conf2	Rh110 interf inh	others
COc1ccc(/C=C/C(=O)c2cc(Br)ccc2O)cc1OC	13	19	10	0	5	.	.
CC(Oc1ccc(Br)cc1)C(=O)NCC(C)(C)N1CCOCC1 (stereo not drawn)	4	47*	9	-8	-4	34	-1
CCCCCCCCCCOC(=O)Cn1c(COc2ccccc2)[n+](C)c2ccccc21	7	73*	6	13	1	72*	25	Fluor interf inh=>100
O=C(c1ccco1)N1N=C(c2cccs2)CC1c1cc([N+](=O)[O-])ccc1O (stereo not drawn)	6	2	-1	9	5	.	.
CN1CCN(C2=C(NS(=O)(=O)c3ccccc3)C(=O)c3ccccc3C2=O)CC1	7	79*	2	2	8	45*	6	Fluor interf inh=>100
Cc1cc(C)cc(OCC(=O)OCC(=O)N(CC(C)C)c2c(N)n(Cc3ccccc3)c(=O)[nH]c2=O)c1	5	7	3	3	-10	.	.
CN(C)CCCNC(=O)CC1C[C@H](C(=O)N2CCCCC2)[C@@]2(CCc3ccccc3)c3[nH]c4ccccc4c3CCN2C1=O (stereo partly drawn)	4	46*	4	7	-3	11	0
O=C(O)c1cc(S(=O)(=O)N2CCN(C(=O)c3ccco3)CC2)c(Cl)cc1Cl	8	1	8	-1	2	.	.
CCCCOc1ccc(C(=O)NCC(=O)NCC(c2cccs2)N2CCOCC2)cc1 (stereo not drawn)	2	41*	2	3	1	42*	13	Fluor interf inh=>100
CCN(C(=O)c1coc(=O)c(Br)c1)c1ccc2c(c1)OCO2	2	59*	0	6	-1	18	0
CCOc1cc2c(C#N)c(N3CCCCC3)nc(N)c2c(N)n1	5	97*	8	22	12	37	0
CCOC(=O)c1cc(-c2ccc(/C=C3/C(=O)N(c4ccc(C(=O)O)cc4)N=C3C)o2)ccc1Cl	8	50*	3	5	4	30	7
C/C=N/NC(=O)c1cc(Br)ccc1O	-2	57*	2	20	-10	3	9
Cc1cccc2cc(C(c3nnnn3CC3CCCO3)N3CCCc4ccccc43)c(=O)[nH]c12 (stereo not drawn)	4	30	8	10	0	.	.
C#CCOCCOCCOCCNc1nc(N2CCN(C(=O)CCCCCCCCCCNC(=O)Cn3cc(C[C@@H](C)O)nn3)CC2)nc(N2CCN(C(=O)CCCCCCCCCCNC(=O)[C@@H](CCC(=O)O)n3cc(CCCCCN)nn3)CC2)n1	-2	52*	1	15	-4	13	10
N#Cc1ccccc1N1CCN(C(=O)c2ccc(NC(=O)c3ccc(Br)o3)cc2)CC1	1	4	3	1	1	.	.
COc1ccc(NC(=O)Nc2ccc(O)c3ccccc23)cc1	.	52*	.	14	.	16	-4
O=C(COC(=O)c1c2c(nc3ccccc13)/C(=C\c1ccco1)CC2)NC1CCCC1	6	.	10	.	29	.	.
O=C(CSc1nc2ccccc2[nH]1)N1CCN(c2ccccc2)CC1	0	20	4	-3	18	.	.
OCCN1CCN(CC/C=C2/c3ccccc3Sc3ccc(C(F)(F)F)cc32)CC1	4	58*	-7	13	-6	11	2
Cc1ccc(CNC(=O)c2cc(S(=O)(=O)N3CCCCC3)ccc2N2CCOCC2)cc1	6	-2	0	5	-3	.	.
CN(CC(=O)Nc1cccc(F)c1)C(=O)c1sc2ccccc2c1Cl	-13	57*	1	-2	2	36	4
Cc1cc(CNC[C@H]2O[C@@H](n3cnc(C(N)=O)n3)[C@H](O)[C@@H]2O)c(C)n1-c1cccnc1	9	.	6	.	-1	.	.
O=c1[nH]c(Nc2ccccc2Cl)cc2ccccc12	15	98*	6	9	8	79*	14	Fluor interf inh=>100
COc1cccc(/C=N/NC(=O)c2ccc(COc3ccc(Cl)cc3Cl)o2)c1	2	5	5	-9	4	.	.
SMILES	PAFAH1B3 FP inh	Apaf1 inhib	PAFAH1B2 inh	pPAFAH FP inh	PAFAH2 inh	Apaf-1 inh conf2	Rh110 interf inh	others
CC1CCCC(NC(=O)COC(=O)c2ccc([N+](=O)[O-])s2)C1C (stereo not drawn)	53*	41*	15	16	66*	31	5
CCOc1ccc2nc(N(CCN(C)C)C(=O)c3ccc4c(c3)CCCC4)sc2c1	10	55*	3	0	2	14	-1
CCOC(=O)C1CCN(C(=O)Nc2ccc3c(c2)nc(C)n3C)CC1	10	-4	4	-1	-8	.	.
CC1=C(C)CC(C(=O)NCc2cccc(Cl)c2)C(C(=O)O)C1 (stereo not drawn)	0	-4	1	-4	-10	.	.
NC1=Nc2cccc3cccc1c23	1	67*	15	3	6	11	8
O=C(CCNS(=O)(=O)c1ccc(Br)cc1)NCc1cccs1	1	1	16	4	3	.	.
COc1ccc(-c2sc3cc4c(cc3c2-c2ccc(OCCN3CCCCC3)cc2)OCO4)cc1	3	59*	4	7	3	6	9
O=C(NCCCN1CCCCCC1)c1cc2c(=O)oc3ccccc3c2s1	2	40*	6	1	0	11	6
